According to the RNAGym collection of RNA variant scans (doi:10.1101/gad.245936.114):
This sample holds only a part of the variants without activity.

B1: tRNA (parent)
chain: CUCUCGGUAGCCAAGUUGGUUUAAGGCGCAAGACUUUAAUUUAUCACUACGAAAUCUUGAGAUCGGGCGUUCGACUCGCCCCCGGGAGAUUUUUUCCUCGAGCAA

Variants of: B1
Test: nonsense suppression (GFP-seq) (ratio to wild type); higher = more function; SUP4oc tRNA, yeast GFP reporter sort-seq
Method in brief: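 Yeast were grown in raffinose/galactose medium with 80 mg/L adenine, each strain bearing a genome-integrated ochre-suppressor tRNA variant from a ~3% random-mutation library, a galactose-driven GFP ochre reporter, and RFP. After sorting into GFP/RFP bins, every bin was sequenced on an Illumina platform at phred ≥30. The GFPSEQ value, a measure of nonsense suppression, is the weighted bin median GFP/RFP relative to the unmutated parent tRNA, using each variant's estimated cell share per bin as the weight. Only variants with ≥100 reads and ≥30 cells were included.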

**Q.** With G10C A54U as the variant, how does the nonsense suppression read?
**A.** The nonsense suppression was ≤ 0.026.

**Q.** With U2G U16G U22G A23U as the variant, how does the nonsense suppression read?
**A.** The nonsense suppression was ≤ 0.026.

**Q.** With C3U A33U as the variant, how does the nonsense suppression read?
**A.** Its nonsense suppression is 0.027.

**Q.** For C3U U22C, which nonsense suppression is on record?
**A.** The nonsense suppression was 0.304.

**Q.** Which nonsense suppression does the source give for G26U A33G G78C G84A here?
**A.** The nonsense suppression was ≤ 0.026.

**Q.** For U16C A54C, which nonsense suppression is on record?
**A.** The nonsense suppression was 1.22.

**Q.** Which nonsense suppression does the source give for C1A C56G A62U C80G C82A here?
**A.** Its nonsense suppression is ≤ 0.026.

**Q.** With A60G A89U as the variant, how does the nonsense suppression read?
**A.** Its nonsense suppression is 0.0291.

**Q.** With U8C U20A as the variant, how does the nonsense suppression read?
**A.** The nonsense suppression was 0.0281.

**Q.** For A13C G61A, which nonsense suppression is on record?
**A.** Its nonsense suppression is 0.852.

**Q.** With C5U A30U as the variant, how does the nonsense suppression read?
**A.** The nonsense suppression was 0.138.

**Q.** For U21C A24G, which nonsense suppression is on record?
**A.** The nonsense suppression was 0.0906.

**Q.** For G28U A30C A33G A54G U76C C79A, which nonsense suppression is on record?
**A.** Its nonsense suppression is ≤ 0.026.

**Q.** Which nonsense suppression does the source give for U22G A60C here?
**A.** The nonsense suppression was 0.175.

**Q.** With G19A C34A G59A G73U C82U as the variant, how does the nonsense suppression read?
**A.** Its nonsense suppression is ≤ 0.026.

**Q.** Which nonsense suppression does the source give for C1U U2G G18U here?
**A.** Its nonsense suppression is ≤ 0.026.

**Q.** Which nonsense suppression does the source give for C29U A30G here?
**A.** The nonsense suppression was 1.1.

**Q.** Which nonsense suppression does the source give for G26U G69U C79U here?
**A.** The nonsense suppression was ≤ 0.026.

**Q.** Which nonsense suppression does the source give for G7A A60G here?
**A.** The nonsense suppression was 0.053.

**Q.** For A9U, which nonsense suppression is on record?
**A.** Its nonsense suppression is 0.802.

**Q.** With U2G U55G as the variant, how does the nonsense suppression read?
**A.** Its nonsense suppression is ≤ 0.026.

**Q.** For G61C C75A, which nonsense suppression is on record?
**A.** The nonsense suppression was 1.06.

**Q.** With U21G U76C as the variant, how does the nonsense suppression read?
**A.** The nonsense suppression was 0.861.

**Q.** Which nonsense suppression does the source give for A13C G28U here?
**A.** Its nonsense suppression is 0.0283.

**Q.** With G61U C75G as the variant, how does the nonsense suppression read?
**A.** The nonsense suppression was 1.08.

**Q.** For G15C G25U, which nonsense suppression is on record?
**A.** The nonsense suppression was ≤ 0.026.

**Q.** For G15U A24G G86C, which nonsense suppression is on record?
**A.** Its nonsense suppression is ≤ 0.026.

**Q.** Which nonsense suppression does the source give for U20G G61U here?
**A.** Its nonsense suppression is 0.874.

**Q.** For A62U C75G, which nonsense suppression is on record?
**A.** Its nonsense suppression is 0.201.

**Q.** With C12U U55G U70G C83U as the variant, how does the nonsense suppression read?
**A.** The nonsense suppression was ≤ 0.026.

**Q.** For C5U C79U, which nonsense suppression is on record?
**A.** Its nonsense suppression is 0.0439.

**Q.** For A13U A54U, which nonsense suppression is on record?
**A.** Its nonsense suppression is 0.728.

**Q.** For C29U G61U, which nonsense suppression is on record?
**A.** The nonsense suppression was 0.754.

**Q.** Which nonsense suppression does the source give for G18A U21G C34U here?
**A.** The nonsense suppression was ≤ 0.026.

**Q.** Which nonsense suppression does the source give for G18C G19A A24U here?
**A.** The nonsense suppression was ≤ 0.026.

**Q.** For U2G C77G, which nonsense suppression is on record?
**A.** Its nonsense suppression is ≤ 0.026.

**Q.** For C29U C64U, which nonsense suppression is on record?
**A.** The nonsense suppression was 0.035.

**Q.** With A30G C75U as the variant, how does the nonsense suppression read?
**A.** The nonsense suppression was 1.19.

**Q.** For U2G A23U, which nonsense suppression is on record?
**A.** The nonsense suppression was ≤ 0.026.

**Q.** With G65U G67A as the variant, how does the nonsense suppression read?
**A.** Its nonsense suppression is ≤ 0.026.

**Q.** With A23G A60C as the variant, how does the nonsense suppression read?
**A.** Its nonsense suppression is 0.241.

**Q.** With G25C A60G as the variant, how does the nonsense suppression read?
**A.** The nonsense suppression was 0.0619.

**Q.** With U21A A60G as the variant, how does the nonsense suppression read?
**A.** Its nonsense suppression is 0.302.

**Q.** With U16A G65A G66A as the variant, how does the nonsense suppression read?
**A.** The nonsense suppression was ≤ 0.026.

**Q.** For U4C U63G, which nonsense suppression is on record?
**A.** The nonsense suppression was 0.0946.

**Q.** Which nonsense suppression does the source give for G15A G73C C75G here?
**A.** The nonsense suppression was ≤ 0.026.

**Q.** With U57A U58C C81G as the variant, how does the nonsense suppression read?
**A.** Its nonsense suppression is ≤ 0.026.

**Q.** Which nonsense suppression does the source give for U4G A33G here?
**A.** The nonsense suppression was 0.0332.

**Q.** For G28C G73U, which nonsense suppression is on record?
**A.** Its nonsense suppression is 0.0322.

**Q.** For A9U A74G, which nonsense suppression is on record?
**A.** The nonsense suppression was 0.0977.

**Q.** For A24C C34G C56U, which nonsense suppression is on record?
**A.** The nonsense suppression was ≤ 0.026.

**Q.** With C34U U70A as the variant, how does the nonsense suppression read?
**A.** The nonsense suppression was ≤ 0.026.

**Q.** For A24C G28A, which nonsense suppression is on record?
**A.** Its nonsense suppression is 0.952.

**Q.** With A60C A62U as the variant, how does the nonsense suppression read?
**A.** Its nonsense suppression is 0.0785.

**Q.** With A60G A74G as the variant, how does the nonsense suppression read?
**A.** The nonsense suppression was 0.0684.

**Q.** For C1A C3G U58A C68G, which nonsense suppression is on record?
**A.** Its nonsense suppression is ≤ 0.026.

**Q.** With C11G C72G as the variant, how does the nonsense suppression read?
**A.** The nonsense suppression was ≤ 0.026.

**Q.** Which nonsense suppression does the source give for A60C C79U here?
**A.** Its nonsense suppression is 0.14.

**Q.** With U17A G61C as the variant, how does the nonsense suppression read?
**A.** The nonsense suppression was 0.665.

**Q.** Which nonsense suppression does the source give for C1G G25A U35C here?
**A.** The nonsense suppression was ≤ 0.026.

**Q.** With G73A A89C as the variant, how does the nonsense suppression read?
**A.** Its nonsense suppression is 0.0768.

**Q.** With C1U G66A as the variant, how does the nonsense suppression read?
**A.** Its nonsense suppression is 0.254.

**Q.** For A24U A33G, which nonsense suppression is on record?
**A.** Its nonsense suppression is 0.117.

**Q.** With G78A C82G as the variant, how does the nonsense suppression read?
**A.** The nonsense suppression was 0.0423.

**Q.** For A14U A23G A62U G84A, which nonsense suppression is on record?
**A.** Its nonsense suppression is ≤ 0.026.

**Q.** For A13G C27A C29G A33U U76C G86U, which nonsense suppression is on record?
**A.** Its nonsense suppression is ≤ 0.026.

**Q.** Which nonsense suppression does the source give for C5A U76C G86C here?
**A.** Its nonsense suppression is ≤ 0.026.

**Q.** With G73A C79U as the variant, how does the nonsense suppression read?
**A.** Its nonsense suppression is 0.207.

**Q.** For C3U A31U, which nonsense suppression is on record?
**A.** The nonsense suppression was ≤ 0.026.

**Q.** With U20A G61C as the variant, how does the nonsense suppression read?
**A.** The nonsense suppression was 0.0711.

**Q.** For G61C C81G, which nonsense suppression is on record?
**A.** The nonsense suppression was 0.248.

**Q.** Which nonsense suppression does the source give for G25C C77U C80G here?
**A.** Its nonsense suppression is ≤ 0.026.

**Q.** For G18A A30U, which nonsense suppression is on record?
**A.** Its nonsense suppression is 0.0262.

**Q.** For G10C G25C G61C U71A, which nonsense suppression is on record?
**A.** Its nonsense suppression is ≤ 0.026.

**Q.** For C11G C80G, which nonsense suppression is on record?
**A.** The nonsense suppression was ≤ 0.026.

**Q.** For A74G G78C G86C, which nonsense suppression is on record?
**A.** The nonsense suppression was ≤ 0.026.

**Q.** Which nonsense suppression does the source give for U63G G85A here?
**A.** Its nonsense suppression is 0.787.

**Q.** Which nonsense suppression does the source give for U21C A62G here?
**A.** The nonsense suppression was 0.0282.

**Q.** Which nonsense suppression does the source give for G78A C81G here?
**A.** Its nonsense suppression is 0.0732.

**Q.** With C3A C34A U58A as the variant, how does the nonsense suppression read?
**A.** The nonsense suppression was ≤ 0.026.

**Q.** With A33G U58A as the variant, how does the nonsense suppression read?
**A.** Its nonsense suppression is ≤ 0.026.

**Q.** With A9U A54G as the variant, how does the nonsense suppression read?
**A.** The nonsense suppression was 0.0306.

**Q.** For U17C C29G, which nonsense suppression is on record?
**A.** The nonsense suppression was ≤ 0.026.

**Q.** With G84A G86U as the variant, how does the nonsense suppression read?
**A.** Its nonsense suppression is ≤ 0.026.
